From ChEMBL document CHEMBL4346727, “Synthesis and pharmacological evaluation of novel N-Mannich bases derived from 5,5-diphenyl and 5,5-di(propan-2-yl)imidazolidine-2,4-dione core” (Bioorg Med Chem Lett, 2019)
Activity calls are given as the source filed them. Unless noted, no cut-off for these calls is given here.

Key:
Mus musculus [1] = assay: Anticonvulsant activity in CD1 mouse assessed as protection against 32 mA current-induced seizure at 25 mg/kg, ip measured after 4 hrs by 6 Hz psychomotor seizure test
Mus musculus [2] = assay: Anticonvulsant activity in ip dosed CD1 mouse assessed as time to peak effect on protection against 32 mA current-induced seizure by 6 Hz psychomotor seizure test; format: functional
Outline: (§1)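 Median effective doses were quantified in the maximal electroshock, subcutaneous pentylenetetrazole and 6 Hz tests after intraperitoneal dosing in mice or oral dosing in rats, at the time of peak effect. ED50 values are reported with ranges in parentheses.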

Mus musculus [3] = assay: Anticonvulsant activity in CD1 mouse assessed as protection against 32 mA current-induced seizure at 100 mg/kg, ip measured after 1 hr by 6 Hz psychomotor seizure test
Mus musculus [4] = assay: Anticonvulsant activity in ip dosed CD1 mouse assessed as protection against 50 mA current-induced seizures; format: functional
Outline: as §1

Mus musculus [5] = assay: Anticonvulsant activity in CD1 mouse assessed as protection against 32 mA current-induced seizure at 25 mg/kg, ip measured after 1 hr by 6 Hz psychomotor seizure test
Mus musculus [6] = assay: Anticonvulsant activity in CD1 mouse assessed as protection against 32 mA current-induced seizure at 100 mg/kg, ip measured after 4 hrs by 6 Hz psychomotor seizure test
[7] = Protection index, ratio of TD50 for neurotoxicity in ip dosed CD1 mouse by rotarod test to ED50 for anticonvulsant activity in ip dosed CD1 mouse by maximal electroshock seizure test; format: toxicity, organism-based; conditions: in vivo, read-out: Ratio TD50/ED50
[8] = Neurotoxicity in CD1 mouse at 100 mg/kg, ip and measured after 0.5 to 4 hrs by rotarod test; format: toxicity, organism-based; conditions: in vivo
Outline: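 Rotarod neurotoxicity screen in mice after intraperitoneal dosing. For the 6 Hz series the count is mice out of four showing neurotoxicity, scored as inability to grasp the rotarod or muscle spasms, at 0.25–4 h. For the initial screen the minimum toxic dose is taken from 30, 100 and 300 mg/kg at 0.5 and 4 h.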

[9] = Neurotoxicity in ip dosed CD1 mouse assessed as time to peak effect by rotarod test; format: toxicity, organism-based; conditions: in vivo
Mus musculus [10] = assay: Anticonvulsant activity in ip dosed CD1 mouse assessed as protection against subcutaneous pentylenetetrazole-induced seizures; format: functional
Outline: as §1

[11] = Neurotoxicity in CD1 mouse at 50 mg/kg, ip measured after 30 mins by rotarod test; conditions: in vivo, 0.5 h
Mus musculus [12] = assay: Anticonvulsant activity in CD1 mouse assessed as protection against 32 mA current-induced seizure at 50 mg/kg, ip measured after 1 hr by 6 Hz psychomotor seizure test
Rattus norvegicus = assay: Anticonvulsant activity in po dosed Sprague-Dawley rat assessed as time to peak effect on protection against subcutaneous pentylenetetrazole-induced seizures; format: functional
[13] = Neurotoxicity in ip dosed CD1 mouse and measured after 4 hrs by rotarod test; format: toxicity, organism-based; conditions: in vivo
Outline: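 Mice dosed intraperitoneally at 30, 100 and 300 mg/kg, then tested on the rotarod at 0.5 h and 4 h. The value recorded is the minimum dose at which neurotoxicity appeared. A dash means no neurotoxicity at the top dose of 300 mg/kg.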

Mus musculus [14] = assay: Potency index, ratio of phenytoin ED50 to compound ED50 for anticonvulsant activity in ip dosed CD1 mouse by 6 Hz psychomotor seizure test; format: functional
[15] = Neurotoxicity in CD1 mouse at 25 mg/kg, ip measured after 15 mins by rotarod test; conditions: in vivo, 0.25 h
[16] = Neurotoxicity in Sprague-Dawley rat at 30 mg/kg, po measured after 1 hr by rotarod test; format: toxicity, organism-based; conditions: in vivo
Outline: (§2)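 Rats given one oral dose of 30 mg/kg and tested on the rotarod at 0.25, 0.5, 1, 2, 4 and 6 h.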

Mus musculus [17] = assay: Anticonvulsant activity in CD1 mouse assessed as protection against 32 mA current-induced seizure at 50 mg/kg, ip measured after 15 mins by 6 Hz psychomotor seizure test
Mus musculus [18] = assay: Anticonvulsant activity in ip dosed CD1 mouse assessed as protection against 50 mA current-induced seizure and measured after 0.5 hrs by maximal electroshock seizure test; format: functional; conditions: read-out: MED
Outline: (§3)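 Mice were screened after intraperitoneal doses of 30, 100 and 300 mg/kg in the maximal electroshock and subcutaneous pentylenetetrazole tests, examined at 0.5 and 4 h. The value recorded is the minimum dose showing activity. No activity up to 300 mg/kg is scored as absent.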

[19] = Neurotoxicity in CD1 mouse at 25 mg/kg, ip measured after 4 hrs by rotarod test; conditions: in vivo
Mus musculus [20] = assay: Anticonvulsant activity in CD1 mouse assessed as protection against subcutaneous pentylenetetrazole-induced seizures at 300 mg/kg, ip and measured after 0.5 hrs; format: functional, organism-based
Outline: as §3

[21] = Neurotoxicity in Sprague-Dawley rat at 30 mg/kg, po measured after 2 hr by rotarod test; format: toxicity, organism-based; conditions: in vivo
Outline: as §2

In the case of CN1CCN(CN2C(=O)NC(c3ccccc3)(c3ccccc3)C2=O)CC1, the Activity (Mus musculus [1]) is reported as “inactive”, the Time (Mus musculus [2]) is reported as 1 h and the Activity (Mus musculus [3]) is reported as “Active”. The ED50 (Mus musculus [4]) was 11.1 mg/kg, the Activity (Mus musculus [5]) was “Active” and the Activity (Mus musculus [6]) was “Active”. For the same compound, the selectivity ratio [7] was 6.78, the Activity [8] was “Toxic” and the Time [9] was 1 h. For the same compound, the ED50 (Mus musculus [10]) was > 80 mg/kg, the Activity [11] was “Non-Toxic” and the Activity (Mus musculus [12]) was “Active”. For the same compound, the Time (Rattus norvegicus) was 2 h, the MTC [13] was 100 mg/kg and the “Ratio ED50” value (Mus musculus [14]) was 5. For the same compound, the Activity [15] was “Non-Toxic”, the Activity [16] was “Non-Toxic” and the Activity (Mus musculus [17]) was “Active”. The minimal effective dose (Mus musculus [18]) was 10 mg/kg, the Activity [19] was “Non-Toxic” and the MED (Mus musculus [20]) was “inactive”. The Activity [21] was “Non-Toxic”.
